Test results published in ChEMBL document CHEMBL4831478, “Bispecific Estrogen Receptor α Degraders Incorporating Novel Binders Identified Using DNA-Encoded Chemical Library Screening” (J Med Chem, 2021).
pIC50: −log10 of the molar value.

Tests used:
[1] = test system: MCF7; assay: Antiproliferative activity against human MCF7 cells assessed as growth inhibition preincubated with estradiol for 30 mins followed by compound addition and measured after 72 hrs by CellTiter-Glo assay; type: functional
[2] = molecular target: T1, Estrogen receptor (Homo sapiens, UniProt P03372); assay: Binding affinity to recombinant His-tagged ERalpha LBD (307 to 554 residue) (unknown origin) expressed in Escherichia coli preincubated for 15 mins followed by ligand addition and measured after 1 hr by fluorescent polarization assay
T1 sequence (P03372 whole entry): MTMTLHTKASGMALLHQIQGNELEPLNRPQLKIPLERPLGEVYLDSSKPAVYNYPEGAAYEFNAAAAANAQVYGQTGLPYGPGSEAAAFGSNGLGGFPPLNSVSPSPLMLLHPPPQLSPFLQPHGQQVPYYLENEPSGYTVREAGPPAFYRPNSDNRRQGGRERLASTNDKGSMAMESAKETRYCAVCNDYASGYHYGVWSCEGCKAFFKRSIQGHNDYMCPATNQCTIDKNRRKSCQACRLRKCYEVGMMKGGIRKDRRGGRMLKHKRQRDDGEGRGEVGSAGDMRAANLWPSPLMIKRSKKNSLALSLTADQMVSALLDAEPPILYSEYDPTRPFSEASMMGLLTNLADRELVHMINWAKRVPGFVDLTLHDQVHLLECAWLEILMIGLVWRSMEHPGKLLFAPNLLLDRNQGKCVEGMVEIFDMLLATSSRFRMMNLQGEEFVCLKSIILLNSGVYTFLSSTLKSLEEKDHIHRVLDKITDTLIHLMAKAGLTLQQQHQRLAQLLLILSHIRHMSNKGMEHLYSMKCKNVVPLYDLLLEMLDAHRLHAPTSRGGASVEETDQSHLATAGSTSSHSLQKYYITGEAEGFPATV
Summary of the method: (§1)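 ERα LBD (aa 307–554), WT or D538G, S463P, Y537S, with N-terminal Avi-Tev-His tag, expressed in E. coli T7 Express (20 °C, 12 h, IPTG). Purified by Ni-NTA then size exclusion. Compound preincubated with protein 15 min, fluorescent ligand added, 1 h at room temperature. FP read ex 485/em 535 nm; duplicate runs averaged.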

[3] = molecular target: T1, Estrogen receptor; assay: Induction of ERalpha degradation in human MCF7 cells assessed as decrease in ERalpha protein expression incubated for 48 hrs by Western blot analysis; type: cell-based
[4] = molecular target: Estrogen receptor (Homo sapiens, UniProt P03372, Y537S); assay: Binding affinity to ERalpha Y537S mutant (unknown origin) expressed in Escherichia coli preincubated for 15 mins followed by ligand addition and measured after 1 hr by fluorescent polarization assay; summary of the method: as §1
Chain of Estrogen receptor (Homo sapiens, UniProt P03372, Y537S) (P03372 whole entry Y537S): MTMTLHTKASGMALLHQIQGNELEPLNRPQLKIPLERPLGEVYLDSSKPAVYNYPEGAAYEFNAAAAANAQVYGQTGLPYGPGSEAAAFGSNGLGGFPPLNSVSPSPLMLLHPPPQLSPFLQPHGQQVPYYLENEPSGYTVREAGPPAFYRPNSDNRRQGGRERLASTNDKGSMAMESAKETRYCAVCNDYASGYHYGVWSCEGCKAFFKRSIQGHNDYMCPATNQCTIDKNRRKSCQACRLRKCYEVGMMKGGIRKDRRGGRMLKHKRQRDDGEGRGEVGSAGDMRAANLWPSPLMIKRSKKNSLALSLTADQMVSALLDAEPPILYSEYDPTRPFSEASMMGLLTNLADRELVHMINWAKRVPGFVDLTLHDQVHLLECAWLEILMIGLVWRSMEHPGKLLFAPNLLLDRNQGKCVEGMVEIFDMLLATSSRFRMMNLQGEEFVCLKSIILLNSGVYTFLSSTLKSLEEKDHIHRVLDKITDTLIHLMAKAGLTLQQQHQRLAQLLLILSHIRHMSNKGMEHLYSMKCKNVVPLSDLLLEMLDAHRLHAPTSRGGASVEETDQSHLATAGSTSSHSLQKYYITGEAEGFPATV

[5] = test system: MCF7; assay: Antiproliferative activity against human MCF7 cells assessed as growth inhibition preincubated with estradiol for 30 mins followed by compound addition and measured after 7 days by CellTiter-Glo assay; type: functional; settings: MCF7, 168 h, time 7 day
Summary of the method: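 MCF7 cells seeded in hormone-deprived media for 72 h. All wells except minimum-signal controls received 0.1 nM estradiol for 30 min, then compound in a 10-point dose series. Incubated 7 days at 37 °C, 5% CO2; ATP content read by CellTiter-Glo 2.0. Duplicate runs averaged.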

[6] = molecular target: Estrogen receptor (Homo sapiens, UniProt P03372, D538G); assay: Binding affinity to ERalpha D538G mutant (unknown origin) expressed in Escherichia coli preincubated for 15 mins followed by ligand addition and measured after 1 hr by fluorescent polarization assay; summary of the method: as §1
Chain of Estrogen receptor (Homo sapiens, UniProt P03372, D538G) (P03372 whole entry D538G): as the sequence (P03372 whole entry Y537S) above, with S537Y, D538G counted along it

[7] = molecular target: Estrogen receptor (Homo sapiens, UniProt P03372, S463P); assay: Binding affinity to ERalpha S463P mutant (unknown origin) expressed in Escherichia coli preincubated for 15 mins followed by ligand addition and measured after 1 hr by fluorescent polarization assay; summary of the method: as §1
Chain of Estrogen receptor (Homo sapiens, UniProt P03372, S463P) (P03372 whole entry S463P): as the sequence (P03372 whole entry Y537S) above, with S463P, S537Y counted along it

[8] = molecular target: T1, Estrogen receptor; assay: Induction of ERalpha degradation in human MCF7 cells assessed as decrease in ERalpha protein expression incubated for 48 hrs under hormone-deprived medium by Western blot analysis; type: cell-based
Summary of the method: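 In-cell western: MCF7 seeded in hormone-deprived media for 72 h, then 10-point dose series in the same media for 48 h. Minimum-signal control compound at 1 μM. Cells fixed (4% formaldehyde), permeabilized (0.1% Triton X-100), blocked (3% fish gelatin), stained for ERα and α-tubulin, imaged; ERα normalized to tubulin.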

[9] = molecular target: T1, Estrogen receptor; assay: Induction of ERalpha degradation in human MCF7 cells assessed as decrease in ERalpha protein expression incubated for 24 hrs by Western blot analysis; type: cell-based
[10] = test system: MCF7; assay: Antiproliferative activity against human MCF7 cells assessed as growth inhibition preincubated with estradiol for 30 mins followed by compound addition and measured after 7 days by CellTiter-Glo assay; settings: MCF7, 7 days
[11] = test system: MCF7; assay: Antitumor activity against human MCF7 cells xenografted in CD1 mouse assessed as tumor growth inhibition at 3 mg/kg, sc administered once daily for 28 days by caliper method; settings: 672 h, read-out: TGI
[12] = Toxicity in CD1 mouse xenografted with human MCF7 cells assessed as change in body weight at 3 mg/mouse, sc administered once weekly for 28 days; settings: in vivo, 672 h
[13] = AUCinfinity in CD1 mouse at 10 mg/kg, sc administered as single dose […]; type: ADME, organism-based; set-up: route subcutaneous, dose 10 mg/kg; settings: in vivo
[14] = Cmax in CD1 mouse at 10 mg/kg, sc administered as single dose […]; type: ADME, organism-based; set-up: route subcutaneous, dose 10 mg/kg; settings: in vivo
[15] = Bioavailability in CD1 mouse at 10 mg/kg, sc administered as single dose […]; type: ADME, organism-based; settings: in vivo
[16] = Clearance in CD1 mouse at 0.3 mg/kg, iv administered as cassette dosing […]; type: ADME, organism-based; settings: in vivo
[17] = Microsomal stability in mouse liver microsomes assessed as intrinsic clearance measured upto 60 mins; type: ADME, Microsome; settings: read-out: CLH
Summary of the method: (§2)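 Compounds at 2 μM final incubated with pooled human or male mouse liver microsomes. Percent remaining measured at 0, 15, 30, 45 and 60 min and used to calculate in vitro half-life.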

[18] = Half life in CD1 mouse at 10 mg/kg, sc administered as single dose […]; type: ADME, organism-based; settings: in vivo
[19] = Apparent permeability of compound across apical to basolateral side in MDCK cells; type: ADME, cell-based, Canis lupus familiaris; settings: dog
[20] = Microsomal stability in human liver microsomes assessed as intrinsic clearance measured upto 60 mins; type: ADME, Microsome; settings: read-out: CLH; summary of the method: as §2
[21] = Plasma protein binding in human; type: ADME, cell-free; settings: read-out: PPB
[22] = Half life in CD1 mouse at 0.3 mg/kg, iv administered as cassette dosing […]; type: ADME, organism-based; settings: in vivo
[23] = Solubility of compound; type: physicochemical
[24] = Volume of distribution at steady state in CD1 mouse at 0.3 mg/kg, iv administered as cassette dosing […]; type: ADME, organism-based; settings: in vivo, read-out: Vdss
[25] = molecular target: T2, Estrogen receptor (Homo sapiens) (UniProt P03372); assay: Induction of ERalpha degradation in human MCF7 cells assessed as degradation maximum incubated for 48 hrs under starved CSS media condition by Western blot analysis relative to control; type: cell-based
T2 sequence (whole entry): T1 sequence (P03372 whole entry)
Summary of the method: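 MCF7 cells in hormone-deprived media (agonist mode) or full-serum media (antagonist mode) were treated with 1 μM compound over a 48 h time course. Cells were lysed and ERα was detected by western blot, with tubulin as the normalizer.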

Row | SMILES | GI50 [1] [nM] | pIC50 [2] | pIC50 [4] | GI50 [5] [nM] | pIC50 [6] | pIC50 [7] | also measured
1 | CN[C@@H](C)C(=O)N[C@H](C(=O)N1CCC[C@H]1c1nc(C(=O)c2cccc(OCCOCc3cn(CCOc4ccc(Cn5c(-c6ccc(O)cc6)c(C)c6cc(O)ccc65)cc4)nn3)c2)cs1)C1CCCCC1 | > 10000 | 8.14 | 7.21 | 51 | 7.40 | 7.62 | DC50 [3]: 174 nM
2 | CN(Cc1cccc(O)c1Cl)CC1(c2ccccc2OCCN2CCCCC2)CCCC1 | > 10000 | < 5.00 |  | 3140 |  |  | 
3 | CN(Cc1cccc(O)c1Cl)C(C1CCCC1)C(F)(F)F (stereo not drawn) | 460 | 7.15 | 7.62 | > 10000 | 7.35 | 6.96 | 
4 | Cc1c(-c2ccc(O)cc2)n(Cc2ccc(OCCn3cc(COCCOc4cccc5c4C(=O)N(C4CCC(=O)NC4=O)C5=O)nn3)cc2)c2ccc(O)cc12 (stereo not drawn) | > 10000 | 8.80 | 8.49 | 3250 | 8.33 | 8.68 | DC50 [8]: 2500 nM
5 | CN[C@H](C)C(=O)N[C@H](C(=O)N1CCC[C@H]1c1nc(C(=O)c2ccc(F)cc2)cs1)C1CCN(C(=O)COCCOCc2cn(CCOc3ccc(Cn4c(-c5ccc(O)cc5)c(C)c5cc(O)ccc54)cc3)nn2)CC1 |  | 7.28 |  | > 10000 |  |  | DC50 [9]: > 10000 nM; GI50 [10]: > 10000 nM
6 | Cc1ncsc1-c1ccc([C@H](C)NC(=O)[C@@H]2C[C@@H](O)CN2C(=O)[C@@H](NC(=O)COCCOCCOCc2cn(CCOc3ccc(Cn4c(-c5ccc(O)cc5)c(C)c5cc(O)ccc54)cc3)nn2)C(C)(C)C)cc1 | > 10000 | 7.66 | 7.82 | 211 | 8.03 | 8.22 | DC50 [8]: 9 nM
7 | C[C@]12CC[C@@H]3c4ccc(O)cc4C[C@@H](CCCCCCCCC[S+]([O-])CCCC(F)(F)C(F)(F)F)[C@H]3[C@@H]1CC[C@@H]2O (stereo partly drawn) [FULVESTRANT] |  |  |  |  |  |  | inhibition in vivo at 3 mg/kg [11]: 91.6%; Activity [12]: Non-Toxic
8 | Oc1cccc(CN(CCCN2CCCCC2)CC2(c3ccccc3F)CCCC2)c1Cl |  | 6.02 |  |  |  |  | 
9 | Oc1cccc(CN(CCN2CCCCC2)CC2(c3ccccc3F)CCCC2)c1Cl |  | < 5.00 |  |  |  |  | 
10 | Oc1cccc(CN(CC2(c3ccccc3F)CCCC2)c2ccc(OCCN3CCCCC3)cc2)c1Cl | > 10000 | 8.10 |  | 68 |  |  | DC50 [8]: 15 nM; Activity [25]: 70%
11 | CN(Cc1cccc(O)c1Cl)CC1(c2ccccc2F)CCCC1 | 550 | 7.82 | 8.09 | > 10000 | 8.14 | 7.68 | 

Continued, in another order:

Row | GI50 [1] [nM] | pIC50 [2] | pIC50 [4] | GI50 [5] [nM] | pIC50 [6] | pIC50 [7] | SMILES | also measured
12 | > 10000 | 8.28 | 7.28 | 34 | 7.54 | 7.85 | Cc1ncsc1-c1ccc(CNC(=O)N2C[C@H](O)CC2C(=O)[C@H](NC(=O)C2(F)CC2)C(C)(C)C)c(OCCOCc2cn(CCOc3ccc(Cn4c(-c5ccc(O)cc5)c(C)c5cc(O)ccc54)cc3)nn2)c1 (stereo partly drawn) | DC50 [3]: 27 nM
13 | < 5 | 7.82 |  | > 10000 |  |  | Oc1cccc(CN(CC2(c3ccccc3F)CCCC2)c2ccccc2)c1Cl | 
14 | > 10000 | 7.08 |  | 3100 |  |  | Oc1cccc(CN(CCOCCN2CCCCC2)CC2(c3ccccc3F)CCCC2)c1Cl | 
15 | > 10000 | 7.66 | 7.42 | 335 | 7.57 | 7.74 | Cc1ncsc1-c1ccc([C@H](C)NC(=O)[C@@H]2C[C@@H](O)CN2C(=O)[C@@H](NC(=O)COCCOCc2cn(CCOc3ccc(Cn4c(-c5ccc(O)cc5)c(C)c5cc(O)ccc54)cc3)nn2)C(C)(C)C)cc1 | DC50 [8]: 20 nM
16 | > 10000 | 7.77 | 6.48 | 165 | 6.57 | 6.77 | Cc1ncsc1-c1ccc([C@H](C)NC(=O)[C@@H]2C[C@@H](O)CN2C(=O)[C@H](NC(=O)COCc2cn(CCOc3ccc(N(Cc4cccc(O)c4Cl)CC4(c5ccccc5F)CCCC4)cc3)nn2)C(C)(C)C)cc1 | AUC(0-inf) [13]: 9.8 µM·h; Cmax [14]: 1500 nM; bioavailability [15]: 83%; clearance [16]: 20 mL/min/kg; microsomal CLint [17]: 199 µL/min/mg; DC50 [3]: 4.2 nM; half-life [18]: 21 h; Papp A→B [19]: < 0.1 ×10⁻⁶ cm/s; microsomal CLint [20]: 31 µL/min/mg; fraction unbound [21]: < 0.004; half-life [22]: 2.7 h; solubility [23]: < 0.2 µM; Vd [24]: 1.24 L/kg
17 | > 10000 | 7.96 | 8.09 | 247 | 6.54 | 7.68 | Cc1ncsc1-c1ccc([C@H](C)NC(=O)[C@@H]2C[C@@H](O)CN2C(=O)[C@@H](NC(=O)COCc2cn(CCOc3ccc(Cn4c(-c5ccc(O)cc5)c(C)c5cc(O)ccc54)cc3)nn2)C(C)(C)C)cc1 | DC50 [8]: 20 nM
18 | < 5 | 7.21 |  | > 10000 |  |  | CN(Cc1cccc(O)c1Cl)CC1(c2ccc(OCCN3CCCCC3)cc2F)CCCC1 | 
